In ChEMBL document CHEMBL1124239, “Decomposition of N-(2-chloroethyl)-N-nitrosocarbamoyl amino acid amides” (J Med Chem, 1988):

Experiments:
Mus musculus [1] = experiment: Increase in life span was tested after administration of single ip dose at 200 mg/kg (0.8 mmol/kg) in L1210 leukemia in mice; Toxic; type: toxicity, organism-based; set-up: dose 200 mg/kg, route intraperitoneal; conditions: in vivo
How it was run: (§1)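 L1210 leukemia-bearing mice got a single ip dose on the first day after transplantation. Read-out was median survival in days, treated (T) versus control (C). %ILS = (T − C)/C × 100. Doses are given in both mg/kg and mmol/kg; "tox" marks doses that were toxic.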

[2] = Half-life evaluated in 0.1 M phosphate buffer, 37 degree Centigrade.; type: ADME
How it was run: (§2)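 Decomposition was followed in aqueous solution. Rate constants and half-lives were calculated assuming apparent first-order kinetics.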

Mus musculus [3] = experiment: Increase in life span was tested after administration of single maximal effective ip dose at 100 mg/kg (0.4 mmol/kg) in L1210 leukemia in mice; type: functional; conditions: route intraperitoneal; how it was run: as §1
[4] = Rate constant at a concentration of 2.54M*10e-3 was determined; type: ADME; how it was run: as §2
Mus musculus [5] = experiment: Increase in life span was tested after administration of single maximal effective ip dose at 20 mg/kg (0.11 mmol/kg) in L1210 leukemia in mice; type: functional; conditions: route intraperitoneal; how it was run: as §1
Mus musculus [6] = experiment: Increase in life span was tested after administration of single ip dose at 38 mg/kg (0.21 mmol/kg) in L1210 leukemia in mice; Toxic; type: toxicity, organism-based; set-up: dose 38 mg/kg, route intraperitoneal; conditions: in vivo; how it was run: as §1
Mus musculus [7] = experiment: Increase in life span was tested after administration of single ip dose at 40 mg/kg (0.16 mmol/kg) in L1210 leukemia mice; Toxic; type: toxicity, organism-based; set-up: dose 40 mg/kg, route intraperitoneal; conditions: in vivo; how it was run: as §1
Mus musculus [8] = experiment: Increase in life span was tested after administration of single maximal effective ip dose at 20 mg/kg (0.08 mmol/kg) in L1210 leukemia mice; type: functional; conditions: route intraperitoneal; how it was run: as §1

SMILES | ILS (Mus musculus [1]) | half-life [2] [min] | ILS at 100 mg/kg (Mus musculus [3]) [%] | k [4] [min⁻¹] | ILS at 20 mg/kg (Mus musculus [5]) [%] | ILS (Mus musculus [6]) | ILS (Mus musculus [7]) | ILS at 20 mg/kg (Mus musculus [8]) [%]
NC(=O)C1CCCN1C(=O)N(CCCl)N=O (stereo not given) | Toxic | 256 | 420 | 0.00274 | – | – | – | –
O=NN(CCCl)C(=O)NCCCl [CARMUSTINE] | – | – | – | – | 115 | Toxic | – | –
CC(C)C(NC(=O)N(CCCl)N=O)C(N)=O (stereo not given) | – | 15.5 | – | 0.0452 | – | – | Toxic | 212
